Results published in ChEMBL document CHEMBL1126952, “Synthesis and antitumor properties of an anthraquinone bisubstituted by the copper chelating peptide Gly-Gly-L-His” (J Med Chem, 1993).

How the values were obtained:
[1] = Therapeutic effect against P388 leukemia in mice on days 1, 5 and 9 after administration of 10 mg/kg dose expressed as median survival time of treated and control mice (in vivo); type: organism-based; set-up: dose 10 mg/kg; details: mouse
How it was run: (§1)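 DBA2 mice implanted ip with 10^6 P388 cells on D0; drug given ip on D1, D5, D9. Groups of 7 treated mice, 10 untreated controls. Mice weighed daily; study ended D45. T/C (%) = median survival time of treated over control group.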

[2] = Therapeutic effect against P388 leukemia in mice on days 1, 5 and 9 after administration of 25 mg/kg dose expressed as median survival time of treated and control mice (in vivo); type: organism-based; set-up: dose 25 mg/kg; details: mouse; how it was run: as §1
[3] = Therapeutic effect against P388 leukemia in mice on days 1, 5 and 9 after administration of 5 mg/kg dose expressed as median survival time of treated and control mice (in vivo); type: organism-based; set-up: dose 5 mg/kg; details: mouse; how it was run: as §1
[4] = system: Nucleic Acid; test: Thermal denaturation of calf-thymus DNA was evaluated; type: functional; details: Bos taurus
How it was run: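 Calf thymus DNA (% GC 42) at 2 × 10^-4 M in 0.1 SSC (0.15 M NaCl/0.015 M sodium citrate, pH 7.0). Six curves at P/DNA = 0, 0.2, 0.4, 0.6, 0.8 and 1. A260 followed from 20 to 95 °C at 1 °C/min in a 10-mm cell. Tm = midpoint of the hyperchromic transition.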

[5] = organism: Mus musculus; test: In vitro inhibitory activity against L1210 leukemia cell line; type: functional; details: read-out: ID50 (the source's name)
How it was run: (§2)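 Exponentially growing cells exposed 3 days to drug at final 10^-9 to 10^-4 M. L1210: RPMI 1640 + 10% FCS, seeded 1.5 × 10^5 cells/mL in flasks. MCF7: DMEM + 10% FCS, 10^5 cells/well in 6-well plates. Growth and viability by trypan blue counting; ID50 = concentration inhibiting growth by 50% of control.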

[6] = organism: Mus musculus; test: In vitro cytotoxicity against L1210 leukemia cell line; type: functional; details: read-out: LD50 (the source's name)
How it was run: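 L1210 mouse lymphocytic leukemia cells in RPMI 1640 with 10% (v/v) foetal calf serum, in exponential growth, seeded at 1.5 × 10^5 cells/mL in flasks; drug added at final 10^-9 to 10^-4 M for 3 days. Growth and viability counted by trypan blue staining; ID50 is the concentration inhibiting cell growth by 50% of control.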

[7] = organism: Homo sapiens; test: In vitro inhibitory activity against MCF-7 mammary cell line; type: functional; details: MCF7, read-out: ID50 (the source's name); how it was run: as §2
[8] = Therapeutic effect against P388 leukemia in mice on days 1, 5 and 9 after administration of 1.6 mg/kg dose expressed as median survival time of treated and control mice (in vivo); type: organism-based; set-up: dose 1.6 mg/kg; details: mouse; how it was run: as §1

Structure (SMILES) | ΔTm [4] | IC50 [5] | CC50 [6] | IC50 [7] | further results
NCC(=O)NCC(=O)N[C@@H](Cc1c[nH]cn1)C(=O)NCCNc1ccc(NCCNC(=O)[C@H](Cc2c[nH]cn2)NC(=O)CNC(=O)CN)c2c1C(=O)c1c(O)ccc(O)c1C2=O [listing 1 of 2 here] | – | – | – | – | T/C [1]: 150; T/C [2]: 230; T/C [3]: 140
NCC(=O)NCC(=O)N[C@@H](Cc1c[nH]cn1)C(=O)NCCNc1ccc(NCCNC(=O)[C@@H](Cc2c[nH]cn2)NC(=O)CNC(=O)CN)c2c1C(=O)c1c(O)ccc(O)c1C2=O | 17.1 °C | – | – | – | –
O=C1c2c(O)ccc(O)c2C(=O)c2c(NCCNCCO)ccc(NCCNCCO)c21 [MITOXANTRONE] | 15.9 °C | 7 nM | 7 nM | 270 nM | T/C [8]: 190
NCCCC(NC(=O)[C@@H](Cc1c[nH]cn1)NC(=O)CNc1ccc(O)c2c1C(=O)c1c(O)ccc(O)c1C2=O)C(=O)O (stereo partly drawn) | 11.3 °C | – | – | – | –
NCC(=O)NCC(=O)N[C@@H](Cc1c[nH]cn1)C(=O)NCCNc1ccc(NCCNC(=O)[C@H](Cc2c[nH]cn2)NC(=O)CNC(=O)CN)c2c1C(=O)c1c(O)ccc(O)c1C2=O [listing 2 of 2 here] | – | 50 nM | 70 nM | 800 nM | –
